Measurements: ChEMBL document CHEMBL1147961, “Synthesis and biological evaluation of new 6-s-cis locked 1,2,25-trihydroxyprevitamin D3 analogues” (2007)

Columns and labels:
[1] = target: T1, Vitamin D3 receptor (Sus scrofa) (UniProt A3RGC1); assay: Displacement of [3H]1-alpha,25-(OH)2-D3 from VDR in pig intestinal mucosa relative to 1-alpha,25-(OH)2-D3; type: tissue-based
T1 sequence (whole entry): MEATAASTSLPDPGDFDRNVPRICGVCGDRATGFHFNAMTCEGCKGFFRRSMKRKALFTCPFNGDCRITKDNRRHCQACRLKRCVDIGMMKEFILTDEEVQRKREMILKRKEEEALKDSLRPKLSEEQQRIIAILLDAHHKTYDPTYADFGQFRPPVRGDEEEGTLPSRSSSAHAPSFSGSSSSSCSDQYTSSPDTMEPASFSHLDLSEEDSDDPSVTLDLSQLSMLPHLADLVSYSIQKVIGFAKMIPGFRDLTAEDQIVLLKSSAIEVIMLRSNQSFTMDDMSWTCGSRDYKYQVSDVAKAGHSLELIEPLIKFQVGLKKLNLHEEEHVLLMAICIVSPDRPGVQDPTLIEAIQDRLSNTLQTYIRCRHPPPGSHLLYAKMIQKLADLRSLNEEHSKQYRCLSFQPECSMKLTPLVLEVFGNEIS
How it was run: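 Competitive binding using high-speed supernatant of intestinal mucosa homogenates from normal pigs, competing against [3H]-1α,25-(OH)2-D3. Relative affinity taken from the concentration displacing 50% of tracer, with 1α,25-(OH)2-D3 set at 100%.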

[2] = target: T2, Vitamin D-binding protein (Homo sapiens) (UniProt P02774); assay: Binding affinity to human DBP relative to 1-alpha,25-(OH)2-D3
T2 sequence (whole entry): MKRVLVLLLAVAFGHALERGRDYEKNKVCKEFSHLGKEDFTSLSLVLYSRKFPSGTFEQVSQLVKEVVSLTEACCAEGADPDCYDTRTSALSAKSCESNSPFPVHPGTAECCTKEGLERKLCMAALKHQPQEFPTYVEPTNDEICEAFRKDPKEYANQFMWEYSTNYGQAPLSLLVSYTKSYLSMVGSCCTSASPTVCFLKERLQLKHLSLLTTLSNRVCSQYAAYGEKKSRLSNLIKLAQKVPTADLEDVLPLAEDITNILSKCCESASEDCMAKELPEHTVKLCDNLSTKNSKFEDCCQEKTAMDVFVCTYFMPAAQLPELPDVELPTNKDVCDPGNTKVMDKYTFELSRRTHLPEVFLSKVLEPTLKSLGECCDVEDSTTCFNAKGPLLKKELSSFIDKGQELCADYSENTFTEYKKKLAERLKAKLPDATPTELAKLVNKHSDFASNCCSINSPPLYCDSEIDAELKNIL

MCF7 [3] = assay: Antiproliferative activity against human MCF7 cells after 72 hrs relative to 1-alpha,25-(OH)2-D3; type: functional
How it was run: (§1)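 MCF-7 breast cancer cells (ATCC) incubated 72 h with a range of concentrations of analogues, reference 1α,25-(OH)2-D3 or vehicle. Proliferation read as [3H]thymidine incorporation.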

MCF7 [4] = assay: Antiproliferative activity against human MCF7 cells at 1 uM after 72 hrs relative to 1-alpha,25-(OH)2-D3; type: functional; conditions: MCF7, 72 h; how it was run: as §1

Row | SMILES | Activity [1] [%] | Activity [2] [%] | Activity (MCF7 [3]) [%] | inhibition at 1 µM (MCF7 [4]) [%]
1 | C[C@H](CCCC(C)(C)O)[C@H]1CC[C@H]2C(/C=C\C3=C[C@H](O)[C@@H](O)[C@H](O)C3)=CCC[C@]12C | < 0.1 | 2 | 0 | –
2 | C[C@H](CCCC(C)(C)O)[C@H]1CC[C@H]2C(/C=C\C3=C[C@@H](O)[C@@H](O)[C@H](O)C3)=CCC[C@]12C | 0.2 | 4 | 2 | –
3 | C[C@H](CCCC(C)(C)O)[C@H]1CC[C@H]2C(/C=C\C3=C[C@@H](O)[C@@H](O)[C@@H](O)C3)=CCC[C@]12C | < 0.1 | 7 | 0 | –
4 | C[C@H](CCCC(C)(C)O)[C@H]1CC[C@H]2C(/C=C\C3=C[C@@H](O)[C@H](O)[C@H](O)C3)=CCC[C@]12C | 2 | 8 | 6 | 70
